Assay results: ChEMBL document CHEMBL5696442, “Discovery of type II inhibitors of TGFβ-activated kinase 1 (TAK1) and mitogen-activated protein kinase kinase kinase kinase 2 (MAP4K2)” (J Med Chem, 2015)

What was measured:
[1] = biological target: Mitogen-activated protein kinase kinase kinase kinase 4 (Homo sapiens, UniProt O95819); assay: Inhibition of ZC1/HGK Lys2 labeling site in human A-375 cells at 0.05 uM by KiNativ Profiling analysis relative to control; type: cell-based
[2] = biological target: Serine/threonine-protein kinase 10 (Homo sapiens) (UniProt O94804); assay: Inhibition of LOK Lys1 labeling site harbouring ETGALAAAKVIETK in human A-375 cells at 0.5 uM by KiNativ Profiling analysis relative to control; type: cell-based
[3] = biological target: DNA-PK/Ku70/Ku85 (Homo sapiens) (UniProt P78527+P12956+P13010); assay: Inhibition of DNAPK ATP labeling site harbouring GHDEREHPFLVKGGEDLRQDQR in human A-375 cells at 5 uM by KiNativ Profiling analysis relative to control; type: cell-based
In short: (§1)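 Live A375 melanoma cells were treated with compound at 0.5 or 5 μM, then lysed. Lysates were labeled with a lysine-reactive ATP or ADP-biotin probe. The read-out was protection of each kinase probe-labeling site from labeling, relative to control.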

[4] = biological target: Serine/threonine-protein kinase SMG1 (Homo sapiens) (UniProt Q96Q15); assay: Inhibition of SMG1 ATP labeling site harbouring SYPYLFKGLEDLHLDER in human A-375 cells at 0.5 uM by KiNativ Profiling analysis relative to control; type: cell-based
In short: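 Live A375 melanoma cells treated with compound at 5 or 0.5 μM, then lysed. Lysate kinases were labeled with a lysine-reactive ATP or ADP-biotin probe. Inhibition was read as protection of labeling sites from the probe.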

[5] = Inhibition of p70S6K ATP Loop labeling site harbouring DLKPENIMLNHQGHVK in human A-375 cells at 5 uM by KiNativ Profiling analysis relative to control; conditions: condition cancer
[6] = biological target: TRAF2 and NCK-interacting protein kinase (Homo sapiens) (UniProt Q9UKE5); assay: Inhibition of ZC2/TNIK Lys1 labeling site in human A-375 cells at 0.5 uM by KiNativ Profiling analysis relative to control; type: cell-based
[7] = biological target: T1, Inhibitor of nuclear factor kappa-B kinase subunit epsilon (Homo sapiens) (UniProt Q14164); assay: Inhibition of IKKe Lys2 labeling site in human A-375 cells at 0.05 uM by KiNativ Profiling analysis relative to control; type: cell-based
T1 sequence (whole entry): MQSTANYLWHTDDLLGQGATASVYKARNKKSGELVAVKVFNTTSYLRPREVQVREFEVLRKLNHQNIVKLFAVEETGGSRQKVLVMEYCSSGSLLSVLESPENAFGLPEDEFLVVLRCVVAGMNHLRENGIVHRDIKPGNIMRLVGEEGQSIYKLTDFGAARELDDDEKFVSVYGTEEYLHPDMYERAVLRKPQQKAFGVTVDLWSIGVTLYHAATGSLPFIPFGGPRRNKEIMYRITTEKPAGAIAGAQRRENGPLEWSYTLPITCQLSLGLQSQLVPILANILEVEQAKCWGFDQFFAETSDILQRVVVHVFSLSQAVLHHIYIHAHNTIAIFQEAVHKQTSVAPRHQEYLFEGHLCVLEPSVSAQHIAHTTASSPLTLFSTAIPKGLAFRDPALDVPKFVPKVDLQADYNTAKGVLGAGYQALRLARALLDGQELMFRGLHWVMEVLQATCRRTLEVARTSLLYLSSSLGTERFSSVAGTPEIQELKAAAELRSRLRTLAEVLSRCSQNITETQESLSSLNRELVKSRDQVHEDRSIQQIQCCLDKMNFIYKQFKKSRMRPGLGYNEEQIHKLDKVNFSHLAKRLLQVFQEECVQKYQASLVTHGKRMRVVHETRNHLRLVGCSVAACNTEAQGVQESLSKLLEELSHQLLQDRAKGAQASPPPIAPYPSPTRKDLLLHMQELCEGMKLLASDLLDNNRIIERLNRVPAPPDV

[8] = biological target: Calcium/calmodulin-dependent protein kinase type II subunit gamma (Homo sapiens) (UniProt Q13555); assay: Inhibition of CaMK2g Lys1 labeling site harbouring KTSTQEYAAKIINTKK in human A-375 cells at 0.05 uM by KiNativ Profiling analysis relative to control; type: cell-based
Sequence of Calcium/calmodulin-dependent protein kinase type II subunit gamma (Homo sapiens) (Q13555 whole entry): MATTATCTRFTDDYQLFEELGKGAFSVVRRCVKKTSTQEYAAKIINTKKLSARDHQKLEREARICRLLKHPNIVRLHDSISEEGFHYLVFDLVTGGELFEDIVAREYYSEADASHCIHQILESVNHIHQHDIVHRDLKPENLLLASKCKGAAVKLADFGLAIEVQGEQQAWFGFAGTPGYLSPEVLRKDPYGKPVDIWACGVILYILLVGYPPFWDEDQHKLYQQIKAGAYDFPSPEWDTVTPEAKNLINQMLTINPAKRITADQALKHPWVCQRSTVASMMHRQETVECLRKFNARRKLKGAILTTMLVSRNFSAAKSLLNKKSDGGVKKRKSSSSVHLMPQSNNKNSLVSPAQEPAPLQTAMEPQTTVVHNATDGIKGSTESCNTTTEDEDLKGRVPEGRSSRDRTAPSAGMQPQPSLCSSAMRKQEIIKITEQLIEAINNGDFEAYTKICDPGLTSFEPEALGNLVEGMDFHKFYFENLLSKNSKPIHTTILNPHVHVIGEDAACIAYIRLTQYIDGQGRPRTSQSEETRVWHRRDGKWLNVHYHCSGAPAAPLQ

[9] = biological target: Misshapen-like kinase 1 (Homo sapiens) (UniProt Q8N4C8); assay: Inhibition of ZC3 Lys2 labeling site in human A-375 cells at 0.5 uM by KiNativ Profiling analysis relative to control; type: cell-based
[10] = biological target: Serine/threonine-protein kinase 26 (Homo sapiens) (UniProt Q9P289); assay: Inhibition of MST4 ACT labeling site in human A-375 cells at 0.5 uM by KiNativ Profiling analysis relative to control; type: cell-based
Sequence of Serine/threonine-protein kinase 26 (Homo sapiens) (Q9P289 2-416 limits assumed): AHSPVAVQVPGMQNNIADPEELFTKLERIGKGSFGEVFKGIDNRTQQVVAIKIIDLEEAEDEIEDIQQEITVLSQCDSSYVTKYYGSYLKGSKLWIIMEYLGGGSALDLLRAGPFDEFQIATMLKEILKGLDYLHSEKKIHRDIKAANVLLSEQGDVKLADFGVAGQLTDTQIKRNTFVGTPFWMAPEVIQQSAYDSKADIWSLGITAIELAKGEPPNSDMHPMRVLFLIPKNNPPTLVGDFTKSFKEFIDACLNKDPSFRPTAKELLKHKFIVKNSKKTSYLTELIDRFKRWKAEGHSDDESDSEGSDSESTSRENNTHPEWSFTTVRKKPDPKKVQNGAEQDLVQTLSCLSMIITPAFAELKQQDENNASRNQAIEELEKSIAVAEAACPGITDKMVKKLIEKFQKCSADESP

[11] = biological target: Mitogen-activated protein kinase 7 (Homo sapiens) (UniProt Q13164); assay: Inhibition of Erk5 Lys2 labeling site in human A-375 cells at 5 uM by KiNativ Profiling analysis relative to control; type: cell-based; in short: as §1
[12] = biological target: T2, Mitogen-activated protein kinase kinase kinase 2 (Homo sapiens) (UniProt Q9Y2U5); assay: Inhibition of MAP3K2 Lys1 labeling site harbouring VYLCYDVDTGRELAVKQVQFDPDSPETSKEVNALECEIQLLK in human A-375 cells at 0.5 uM by KiNativ Profiling analysis relative to control; type: cell-based
T2 sequence (whole entry): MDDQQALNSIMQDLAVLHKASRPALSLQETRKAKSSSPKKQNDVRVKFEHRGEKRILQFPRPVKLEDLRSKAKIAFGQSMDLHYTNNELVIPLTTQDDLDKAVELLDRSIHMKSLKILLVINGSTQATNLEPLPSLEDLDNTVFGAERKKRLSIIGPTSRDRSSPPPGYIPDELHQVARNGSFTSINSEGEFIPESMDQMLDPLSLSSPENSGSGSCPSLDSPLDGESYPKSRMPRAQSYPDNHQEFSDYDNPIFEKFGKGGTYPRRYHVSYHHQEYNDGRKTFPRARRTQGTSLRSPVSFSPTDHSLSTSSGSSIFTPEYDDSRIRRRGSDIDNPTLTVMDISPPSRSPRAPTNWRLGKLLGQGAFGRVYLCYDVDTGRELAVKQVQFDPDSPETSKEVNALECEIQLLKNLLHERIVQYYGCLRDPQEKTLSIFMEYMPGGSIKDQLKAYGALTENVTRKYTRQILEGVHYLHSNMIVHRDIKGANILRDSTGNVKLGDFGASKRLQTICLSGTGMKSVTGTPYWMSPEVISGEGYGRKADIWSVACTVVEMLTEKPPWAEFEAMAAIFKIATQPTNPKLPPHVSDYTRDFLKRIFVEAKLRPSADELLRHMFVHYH

[13] = biological target: Serine/threonine-protein kinase WNK2 (Homo sapiens) (UniProt Q9Y3S1); assay: Inhibition of Wnk2 Lys2 labeling site in human A-375 cells at 5 uM by KiNativ Profiling analysis relative to control; type: cell-based
Sequence of Serine/threonine-protein kinase WNK2 (Homo sapiens) (Q9Y3S1 whole entry): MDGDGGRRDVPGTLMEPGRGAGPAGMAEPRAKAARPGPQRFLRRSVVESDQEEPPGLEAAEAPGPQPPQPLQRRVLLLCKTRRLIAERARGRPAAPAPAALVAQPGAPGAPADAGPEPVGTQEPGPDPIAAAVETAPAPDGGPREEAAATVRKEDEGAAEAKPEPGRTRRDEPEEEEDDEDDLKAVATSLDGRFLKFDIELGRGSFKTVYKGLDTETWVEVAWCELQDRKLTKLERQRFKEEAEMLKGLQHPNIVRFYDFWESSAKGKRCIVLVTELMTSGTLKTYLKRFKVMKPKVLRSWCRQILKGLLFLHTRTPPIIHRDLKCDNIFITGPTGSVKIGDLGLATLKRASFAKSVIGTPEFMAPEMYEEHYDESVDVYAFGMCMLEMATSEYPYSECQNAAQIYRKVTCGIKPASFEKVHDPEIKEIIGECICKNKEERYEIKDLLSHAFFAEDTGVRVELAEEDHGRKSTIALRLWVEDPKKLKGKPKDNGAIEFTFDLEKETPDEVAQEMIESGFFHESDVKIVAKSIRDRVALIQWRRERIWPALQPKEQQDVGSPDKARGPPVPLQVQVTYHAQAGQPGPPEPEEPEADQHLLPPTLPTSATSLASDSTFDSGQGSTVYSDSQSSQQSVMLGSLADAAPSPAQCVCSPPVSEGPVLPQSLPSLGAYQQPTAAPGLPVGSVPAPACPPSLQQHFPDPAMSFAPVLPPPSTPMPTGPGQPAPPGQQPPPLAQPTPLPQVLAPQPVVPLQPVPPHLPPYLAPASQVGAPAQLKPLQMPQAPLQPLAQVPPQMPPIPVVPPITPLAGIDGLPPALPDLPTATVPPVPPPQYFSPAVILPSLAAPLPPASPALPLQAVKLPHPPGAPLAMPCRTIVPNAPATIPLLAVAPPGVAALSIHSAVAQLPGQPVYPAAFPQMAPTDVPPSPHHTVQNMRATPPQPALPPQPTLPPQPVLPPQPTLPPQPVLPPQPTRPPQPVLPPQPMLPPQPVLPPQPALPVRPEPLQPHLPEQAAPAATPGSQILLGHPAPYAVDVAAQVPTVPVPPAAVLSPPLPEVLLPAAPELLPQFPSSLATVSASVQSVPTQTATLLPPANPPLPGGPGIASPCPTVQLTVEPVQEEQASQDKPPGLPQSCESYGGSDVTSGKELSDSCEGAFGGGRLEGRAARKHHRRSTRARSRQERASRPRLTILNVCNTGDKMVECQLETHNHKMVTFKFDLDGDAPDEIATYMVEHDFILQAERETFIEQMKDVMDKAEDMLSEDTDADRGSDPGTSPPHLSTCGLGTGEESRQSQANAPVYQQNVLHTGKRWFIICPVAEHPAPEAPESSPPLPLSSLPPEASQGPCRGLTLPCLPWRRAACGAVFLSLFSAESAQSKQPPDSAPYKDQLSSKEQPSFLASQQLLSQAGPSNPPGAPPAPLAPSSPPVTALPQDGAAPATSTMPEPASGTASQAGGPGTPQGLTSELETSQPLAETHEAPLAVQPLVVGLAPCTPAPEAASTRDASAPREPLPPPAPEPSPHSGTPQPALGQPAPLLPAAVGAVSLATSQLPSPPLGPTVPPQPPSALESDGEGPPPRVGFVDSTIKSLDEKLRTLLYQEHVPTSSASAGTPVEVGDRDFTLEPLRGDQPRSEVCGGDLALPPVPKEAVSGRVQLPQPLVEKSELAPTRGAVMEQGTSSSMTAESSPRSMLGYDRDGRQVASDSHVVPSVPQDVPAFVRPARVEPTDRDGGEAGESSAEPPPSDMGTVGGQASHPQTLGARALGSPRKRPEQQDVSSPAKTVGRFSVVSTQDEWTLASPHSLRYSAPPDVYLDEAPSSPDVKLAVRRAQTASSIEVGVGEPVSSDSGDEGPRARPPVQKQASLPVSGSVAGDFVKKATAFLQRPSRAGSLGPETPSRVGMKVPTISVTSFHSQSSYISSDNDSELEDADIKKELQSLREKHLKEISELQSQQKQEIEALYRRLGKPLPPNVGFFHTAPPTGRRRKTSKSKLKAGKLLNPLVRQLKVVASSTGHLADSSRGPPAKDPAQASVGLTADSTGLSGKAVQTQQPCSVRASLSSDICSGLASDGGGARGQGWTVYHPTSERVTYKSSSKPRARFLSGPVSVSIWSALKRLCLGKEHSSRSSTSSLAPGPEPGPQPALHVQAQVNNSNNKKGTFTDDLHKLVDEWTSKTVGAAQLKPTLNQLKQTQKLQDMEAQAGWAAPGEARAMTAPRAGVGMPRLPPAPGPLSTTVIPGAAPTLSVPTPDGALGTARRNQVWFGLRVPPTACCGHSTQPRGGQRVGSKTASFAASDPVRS

[14] = biological target: Protein kinase C beta type (Homo sapiens) (UniProt P05771); assay: Inhibition of PKCb Lys2 labeling site in human A-375 cells at 0.5 uM by KiNativ Profiling analysis relative to control; type: cell-based
Sequence of Protein kinase C beta type (Homo sapiens) (P05771 2-671 limits assumed): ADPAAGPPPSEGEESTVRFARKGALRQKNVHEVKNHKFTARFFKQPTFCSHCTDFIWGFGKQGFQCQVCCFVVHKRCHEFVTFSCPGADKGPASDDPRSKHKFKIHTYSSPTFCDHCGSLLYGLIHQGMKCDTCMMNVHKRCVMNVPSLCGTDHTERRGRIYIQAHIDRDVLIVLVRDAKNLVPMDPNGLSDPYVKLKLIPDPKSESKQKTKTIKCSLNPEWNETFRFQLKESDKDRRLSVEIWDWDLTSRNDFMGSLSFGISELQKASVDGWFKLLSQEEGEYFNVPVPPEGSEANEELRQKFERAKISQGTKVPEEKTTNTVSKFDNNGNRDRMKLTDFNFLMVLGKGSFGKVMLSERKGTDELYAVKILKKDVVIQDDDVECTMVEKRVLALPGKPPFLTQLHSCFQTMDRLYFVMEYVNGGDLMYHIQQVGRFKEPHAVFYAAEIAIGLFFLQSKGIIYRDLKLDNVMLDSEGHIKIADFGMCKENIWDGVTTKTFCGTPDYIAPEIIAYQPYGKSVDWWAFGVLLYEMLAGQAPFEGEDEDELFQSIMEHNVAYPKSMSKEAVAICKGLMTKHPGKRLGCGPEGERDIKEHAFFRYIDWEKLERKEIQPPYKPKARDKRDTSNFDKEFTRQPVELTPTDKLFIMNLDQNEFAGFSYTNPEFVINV

[15] = biological target: Mitogen-activated protein kinase 9 (Homo sapiens, UniProt P45984); assay: Inhibition of JNK2 (unknown origin) Lys2 labeling site by KiNativ Profiling analysis
Sequence of Mitogen-activated protein kinase 9 (P45984 whole entry): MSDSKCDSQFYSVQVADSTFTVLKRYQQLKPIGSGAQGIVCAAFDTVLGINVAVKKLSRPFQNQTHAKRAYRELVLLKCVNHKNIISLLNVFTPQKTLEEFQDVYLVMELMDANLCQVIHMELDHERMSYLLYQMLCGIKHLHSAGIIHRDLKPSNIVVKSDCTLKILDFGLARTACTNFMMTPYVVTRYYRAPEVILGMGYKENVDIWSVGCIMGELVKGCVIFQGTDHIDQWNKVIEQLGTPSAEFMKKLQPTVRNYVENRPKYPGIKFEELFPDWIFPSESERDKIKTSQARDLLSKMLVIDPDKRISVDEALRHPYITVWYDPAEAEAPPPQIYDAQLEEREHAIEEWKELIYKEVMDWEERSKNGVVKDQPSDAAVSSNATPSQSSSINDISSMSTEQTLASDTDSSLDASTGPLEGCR

Row | SMILES | inhibition [1] [%] | inhibition [2] [%] | inhibition [3] [%] | inhibition [4] [%] | inhibition at 5 µM [5] [%] | inhibition [6] [%] | inhibition [7] [%] | inhibition [8] [%] | inhibition [9] [%] | inhibition [10] [%] | inhibition [11] [%] | inhibition [12] [%] | inhibition [13] [%] | inhibition [14] [%] | IC50 [15] [µM]
1 | CCN1CCN(Cc2ccc(NC(=O)c3ccc(C)c(Oc4ccnc5[nH]ccc45)c3)cc2C(F)(F)F)CC1 | 32.6 | 71.7 | 9.9 | 3 | 14.7 | 77.9 | 29.2 | 16.6 | 70.8 | 31.3 | 7.8 | 17.4 | -5.5 | 65 | > 10
2 | CCN1CCN(Cc2ccc(NC(=O)c3ccc(C)c(/C=C/c4cnc5[nH]ccc5c4OC)c3)cc2C(F)(F)F)CC1 | 19.5 | 60.7 | -4.9 | 33.7 | -8 | 74.9 | 19.8 | 14.5 | 48.1 | 18.3 | 8.7 | -0.7 | 14.3 | 48.2 | > 10
